Laboratory results as given in ChEMBL document CHEMBL1151985, “Cytotoxic and antiplasmodial xanthones from Pentadesma butyracea” (J Nat Prod, 2009).
Converted amounts (≈) assume the structure as drawn. The source made the active and inactive calls. No cut-off for these calls is given here.

Legend:
Plasmodium falciparum = experiment: Antiplasmodial activity […] against chloroquine-resistant Plasmodium falciparum FcB1 by [3H]hypoxanthine uptake; format: functional, organism-based; details: FcB1/Columbia
Summary of the method: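 P. falciparum cultured continuously and synchronized by 5% D-sorbitol lysis. Parasites incubated with compound for 48 h, with [3H]-hypoxanthine added 24 h before freezing. Plates freeze-thawed, harvested onto glass fibre filters, and incorporation read by beta counting. IC50 from linear least-squares regression; chloroquine as positive control.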

[1] = Ratio IC50 for human MCF7 cells to IC50 for chloroquine-resistant Plasmodium falciparum FcB1; format: functional
MCF7 = experiment: Cytotoxicity against human MCF7 cells assessed as [3H]hypoxanthin incorporation after 24 to 72 hrs; format: functional, cell-based
Summary of the method: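 MCF-7 cells kept as for the parasite culture but with 5% fetal calf serum in place of 5% human serum. Seeded at 2 × 10^4 cells/well, then exposed to compound. Growth read by [3H]-hypoxanthine incorporation after 24 and 72 h incubation, run as for the P. falciparum assay: plates frozen and thawed, harvested on glass fibre filters, beta-counted. IC50 from linear least-squares regression. Doxorubicin as positive control.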

SMILES	IC50 (Plasmodium falciparum) [µg/mL]	Ratio IC50 [1]	IC50 (MCF7) [µg/mL]	Activity (MCF7)
CC(C)=CCc1c(O)c(CC=C(C)C)c2oc3c(O)ccc(O)c3c(=O)c2c1O [GARTANIN]	3.1 (≈ 7.82 µM)	0.39	1.2 (≈ 3.03 µM)	–
CC(C)=CCc1c(O)cc2oc3c(CC=C(C)C)c(O)c(O)c(CC=C(C)C)c3c(=O)c2c1O [GARCINONE E]	2.8 (≈ 6.03 µM)	0.54	1.5 (≈ 3.23 µM)	–
CC(C)=CCc1c(O)cc2oc3c(CC=C(C)C)c(O)c4c(c3c(=O)c2c1O)C=CC(C)(C)O4 [TOVOPHYLLINE A]	2.8 (≈ 6.05 µM)	0.93	2.6 (≈ 5.62 µM)	–
CC(C)=CCc1c(O)cc2oc3c(CC=C(C)C)c(O)c4c(c3c(=O)c2c1O)CC(O)C(C)(C)O4 (centres undefined)	–	–	–	Active
COc1c(O)cc2oc3cc(O)c(C/C=C(\C)CCC=C(C)C)c(O)c3c(=O)c2c1CC=C(C)C [BUTYRAXANTHONE A]	3 (≈ 6.27 µM)	1.17	3.5 (≈ 7.31 µM)	–
CCN(CC)CCCC(C)Nc1ccnc2cc(Cl)ccc12 (centres undefined) [CHLOROQUINE]	–	–	> 100	–
COc1c(O)cc2oc3cc(O)cc(O)c3c(=O)c2c1CC=C(C)CCCC(C)(C)O [BUTYRAXANTHONE D]	10 (≈ 23.3 µM)	<0.13	1.3 (≈ 3.03 µM)	–
COc1c(O)cc2oc3cc(O)cc(O)c3c(=O)c2c1C/C=C(\C)CCC=C(C)C [RUBRAXANTHONE]	3.4 (≈ 8.28 µM)	0.76	2.6 (≈ 6.33 µM)	–
COc1c(O)cc2oc3cc(O)c(CC=C(C)C)c(O)c3c(=O)c2c1CC=C(C)C [MANGOSTIN]	2.9 (≈ 7.07 µM)	1.21	3.5 (≈ 8.53 µM)	–
CC(C)=CCc1c(O)c(O)c(CC=C(C)C)c2c(=O)c3c(O)c4c(cc3oc12)OC(C)(C)C=C4 [BUTYRAXANTHONE B]	2.7 (≈ 5.84 µM)	1.22	3.3 (≈ 7.13 µM)	–
COc1c(O)cc2oc3cc4c(c(O)c3c(=O)c2c1CC=C(C)C)C=CC(C)(C)O4 [MANGOSTANIN]	> 1.9	<2.05	3.9 (≈ 9.55 µM)	–
